Experimental data: ChEMBL document CHEMBL1926651, “Design, synthesis, antiviral and cytostatic evaluation of novel isoxazolidine nucleotide analogues with a 1,2,3-triazole linker” (Eur J Med Chem, 2012)
Activity calls are given as the source filed them. The calls are words filed in the database; no cut-off is given here.

How the values were obtained:
[1] = tested on: MDCK; assay: Cytotoxicity against MDCK cells assessed as change in cell morphology up to 100 uM; format: cell-based, Canis lupus familiaris; details: dog
How it was run: (§1)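 Uninfected host-cell cultures were examined under the microscope. MCC was taken as the lowest compound concentration producing a detectable alteration of normal cell morphology, assessed at concentrations up to 100 μM.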

[2] = tested on: Felid alphaherpesvirus 1; assay: Antiviral activity against Felid herpesvirus 1 infected in CrFK cells assessed as inhibition of viral plaque formation at 250 uM; format: functional, organism-based
How it was run: (§2)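 Confluent host cell monolayers were inoculated with 100 CCID50 of virus in the presence of test compound at serial dilutions (250, 50, 10, … μM). Viral cytopathicity was scored once it reached completion in untreated virus-infected controls.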

[3] = tested on: Sindbis virus; assay: Antiviral activity against Sindbis virus infected in african green monkey Vero cells assessed as inhibition of viral plaque formation at 250 uM; format: functional, organism-based; how it was run: as §2
[4] = tested on: Human betaherpesvirus 5; assay: Antiviral activity against Human cytomegalovirus Davis infected in human HEL cells assessed as inhibition of viral plaque formation at 250 uM; format: functional, organism-based
[5] = tested on: Human respirovirus 3; assay: Antiviral activity against Parainfluenza-3 virus infected in african green monkey Vero cells assessed as inhibition of viral plaque formation at 250 uM; format: functional, organism-based; how it was run: as §2
[6] = tested on: L1210; assay: Cytotoxicity against mouse L1210 cells 2 days by coulter counting; format: functional; details: L1210, 48 h
How it was run: (§3)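 Cells were suspended at 300,000–500,000 cells/mL and added 1:1 to compound dilutions. Incubation was at 37 °C, 2 days for L1210 and 3 days for CEM, HeLa and HEL. Cells were counted with a Coulter counter. CC50 is the concentration inhibiting cell proliferation by 50%.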

[7] = tested on: HEL; assay: Cytotoxicity against human HEL cells assessed as change in cell morphology up to 100 uM; format: cell-based; how it was run: as §1
[8] = tested on: Human immunodeficiency virus 1; assay: Antiviral activity against Human immunodeficiency virus 1 infected in human CEM cells assessed as inhibition of virus-induced giant cell formation after 4 days by microscopic analysis; format: functional, organism-based; details: CCRF-CEM
How it was run: (§4)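 CEM cells at about 3 × 10⁵ cells/cm³ were infected with 100 CCID50/mL of HIV-1(IIIB) or HIV-2(ROD), then seeded into wells holding test compound dilutions. After 4 days at 37 °C, virus-induced giant cell formation was scored microscopically.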

[9] = tested on: CCRF-CEM; assay: Cytotoxicity against human CEM cells 3 days by coulter counting; format: functional; details: 72 h; how it was run: as §3
[10] = tested on: Vaccinia virus; assay: Antiviral activity against Vaccinia virus infected in human HEL cells assessed as inhibition of viral plaque formation at 250 uM; format: functional, organism-based; details: Orthopoxvirus vaccinia; how it was run: as §2
[11] = tested on: Human alphaherpesvirus 2; assay: Antiviral activity against Herpes simplex virus 2 G infected in human HEL cells assessed as inhibition of viral plaque formation at 250 uM; format: functional, organism-based; details: strain G
[12] = Cytotoxicity against CRFK cells assessed as change in cell morphology up to 100 uM; format: cell-based, Felis catus; details: cat; how it was run: as §1
[13] = tested on: Mammalian orthoreovirus 1; assay: Antiviral activity against Reovirus-1 infected in african green monkey Vero cells assessed as inhibition of viral plaque formation at 250 uM; format: functional, organism-based; how it was run: as §2
[14] = tested on: Human alphaherpesvirus 3; assay: Antiviral activity against thymidine kinase-deficient Varicella Zoster virus 07/1 infected in human HEL cells assessed as inhibition of viral plaque formation at 250 uM; format: functional, organism-based
[15] = tested on: Respiratory syncytial virus; assay: Antiviral activity against Respiratory syncytial virus infected in human HeLa cells assessed as inhibition of viral plaque formation at 250 uM; format: functional, organism-based; how it was run: as §2
[16] = tested on: Punta Toro virus; assay: Antiviral activity against Punta Toro virus infected in african green monkey Vero cells assessed as inhibition of viral plaque formation at 250 uM; format: functional, organism-based
[17] = tested on: Human alphaherpesvirus 3; assay: Antiviral activity against thymidine kinase-positive Varicella Zoster virus Oka infected in human HEL cells assessed as inhibition of viral plaque formation at 250 uM; format: functional, cell-based; details: strain Oka vaccine
[18] = tested on: Feline coronavirus; assay: Antiviral activity against Feline coronavirus infected in CrFK cells assessed as inhibition of viral plaque formation at 250 uM; format: functional, organism-based; how it was run: as §2
[19] = tested on: Human betaherpesvirus 5; assay: Antiviral activity against Human cytomegalovirus AD169 infected in human HEL cells assessed as inhibition of viral plaque formation at 250 uM; format: functional, organism-based
[20] = tested on: Human alphaherpesvirus 1; assay: Antiviral activity against thymidine kinase-deficient acv-resistant Herpes simplex virus 1 KOS infected in human HEL cells assessed as inhibition of viral plaque formation at 250 uM; format: functional, organism-based
[21] = tested on: Vesicular stomatitis virus; assay: Antiviral activity against Vesicular stomatitis virus infected in human HEL cells assessed as inhibition of viral plaque formation at 250 uM; format: functional, organism-based; how it was run: as §2
[22] = tested on: HEL; assay: Cytotoxicity against human HEL cells 3 days by coulter counting; format: functional; details: 72 h; how it was run: as §3
[23] = tested on: HeLa; assay: Cytotoxicity against human HeLa cells 3 days by coulter counting; format: functional; details: 72 h; how it was run: as §3
[24] = tested on: Vesicular stomatitis virus; assay: Antiviral activity against Vesicular stomatitis virus infected in human Hela cells assessed as inhibition of viral plaque formation at 250 uM; format: functional, organism-based
[25] = tested on: Vero; assay: Cytotoxicity against african green monkey Vero cells assessed as change in cell morphology up to 100 uM; format: cell-based; details: chlorocebus sabaeus; how it was run: as §1
[26] = tested on: HeLa; assay: Cytotoxicity against human HeLa cells assessed as change in cell morphology up to 100 uM; format: cell-based; how it was run: as §1
[27] = tested on: Coxsackievirus B4; assay: Antiviral activity against Coxsackievirus B4 infected in human HeLa cells assessed as inhibition of viral plaque formation at 250 uM; format: functional, organism-based; how it was run: as §2
[28] = tested on: Coxsackievirus B4; assay: Antiviral activity against Coxsackievirus B4 infected in african green monkey Vero cells assessed as inhibition of viral plaque formation at 250 uM; format: functional, organism-based; how it was run: as §2
[29] = tested on: Human alphaherpesvirus 1; assay: Antiviral activity against Herpes simplex virus 1 KOS infected in human HEL cells assessed as inhibition of viral plaque formation at 250 uM; format: functional, organism-based; how it was run: as §2
[30] = tested on: Human immunodeficiency virus 2; assay: Antiviral activity against Human immunodeficiency virus 2 infected in human CEM cells assessed as inhibition of virus-induced giant cell formation after 4 days by microscopic analysis; format: functional, organism-based; details: CCRF-CEM; how it was run: as §4

In the case of `CCOP(=O)(OCC)[C@@H]1C[C@@H](n2cc(-c3ccccc3)nn2)ON1C` (racemic), the Activity [1] is reported as “Non-toxic”, the Activity [2] is reported as “inactive” and the Activity [3] is reported as “inactive”. For the same compound, the Activity [4] was “inactive”, the Activity [5] was “inactive” and the CC50 [6] was > 250 µM. For the same compound, the Activity [7] was “Non-toxic”, the Activity [8] was “inactive” and the CC50 [9] was > 250 µM. For the same compound, the Activity [10] was “inactive”, the Activity [11] was “inactive” and the Activity [12] was “Non-toxic”. The Activity [13] was “inactive”, the Activity [14] was “inactive” and the Activity [15] was “inactive”. The Activity [16] was “inactive”, the Activity [17] was “inactive” and the Activity [18] was “inactive”. For the same compound, the Activity [19] was “inactive”, the Activity [20] was “inactive” and the Activity [21] was “inactive”. For the same compound, the CC50 [22] was 40 µM, the CC50 [23] was > 250 µM and the Activity [24] was “inactive”. For the same compound, the Activity [25] was “Non-toxic”, the Activity [26] was “Non-toxic” and the Activity [27] was “inactive”. The Activity [28] was “inactive”, the Activity [29] was “inactive” and the Activity [30] was “inactive”.
